# Activity calls are given as the source filed them. The rule behind the calls is not given here.
# Key:
# Leishmania donovani = experiment: Antileishmanial activity against Leishmania donovani promastigotes by Alamar blue assay; assay type: functional, organism-based
# Vero = experiment: Cytotoxicity against Vero cells upto 23.8 ng/ml by neutral red assay; assay type: cell-based; conditions: chlorocebus sabaeus, in the assay text read “23.8 µg/ml” for “23.8 ng/ml”
# In short: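 Vero monkey kidney fibroblasts (ATCC), neutral red uptake read-out; compounds tested up to a highest concentration of 23.8 µg/mL.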
# Plasmodium berghei = experiment: Antimalarial activity as parasite elimination against Plasmodium berghei in mice (Mus musculus) at 100 mg/kg/day peroral dose over 4 days; assay type: functional, organism-based
# In short: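 Mice, 6 per group, infected with drug-sensitive P. berghei; oral dosing on days 0–3 post infection (×4); vehicle-only and chloroquine 10 mg/kg/day×4 oral controls. Curative means no parasites and survival to day D+60; suppressive means negative parasitaemia to D+7.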
# Candida albicans [1] = experiment: Antifungal activity against Candida albicans ATCC 90028 at 20 ug/mL after 18 to 24 hrs; assay type: functional, organism-based
# [2] = Methemoglobin toxicity in human erythrocytes incubated with mouse liver microsomes assessed as MetHb formation at 20 ug/mL by biotransformation linked assay; design: species or system Erythrocyte, Microsome
# In short: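 Compound at 20 µg/mL co-incubated 1 h at 37 °C, shaking, with mouse liver microsomes (500 µg protein), human erythrocytes (50% hematocrit suspension), NADPH-regenerating system, KCl, in 100 mM potassium phosphate pH 7.4; cells pelleted, lysed in Triton X-100 phosphate buffer pH 7.8; MetHb relative to total Hb by Evelyn–Malloy spectrophotometry; % versus vehicle control.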
# Cryptococcus neoformans = experiment: Antifungal activity against Cryptococcus neoformans ATCC 90113 after 68 to 72 hrs; assay type: functional, organism-based
# Candida albicans [3] = experiment: Antifungal activity against Candida albicans ATCC 90028 after 18 to 24 hrs; assay type: functional, organism-based
# Pichia kudriavzevii = experiment: Antifungal activity against Candida krusei ATCC 6258 after 18 to 24 hrs; assay type: functional, organism-based
# Nakaseomyces glabratus = experiment: Antifungal activity against Candida glabrata ATCC 90030 after 18 to 24 hrs; assay type: functional, organism-based
# Plasmodium falciparum [4] = experiment: Antimalarial activity against chloroquine-resistant Plasmodium falciparum W2; assay type: functional, organism-based
# Plasmodium falciparum [5] = experiment: Antimalarial activity against chloroquine-sensitive Plasmodium falciparum D6; assay type: functional, organism-based
# [6] = Selectivity index, Ratio of IC50 in Vero cells to IC50 in chloroquine-resistant Plasmodium falciparum W2; assay type: functional
# [7] = Selectivity index, Ratio of IC50 in Vero cells to IC50 in chloroquine-sensitive Plasmodium falciparum D6; assay type: functional
structure (smiles),measurement,setting,value
COc1cc(NC(C)CCCN)c2ncccc2c1 (stereo not given) [PRIMAQUINE],Activity,Leishmania donovani,inactive
same,IC50,Leishmania donovani,19.9 µg/mL
same,Activity,Vero,Non-toxic
same,Activity,Plasmodium berghei,inactive
same,Activity,Candida albicans [1],inactive
same,Activity,[2],47.9%
N=C(N)c1ccc(OCCCCCOc2ccc(C(=N)N)cc2)cc1 [PENTAMIDINE],IC50,Leishmania donovani,1 µg/mL
same,IC90,Leishmania donovani,3.8 µg/mL
C[C@@H]1[C@H](O)[C@@H](C)/C=C/C=C/C=C/C=C/C=C/C=C/C=C/[C@H](O[C@@H]2O[C@H](C)[C@@H](O)[C@H](N)[C@@H]2O)C[C@@H]2O[C@](O)(C[C@@H](O)C[C@@H](O)[C@H](O)CC[C@@H](O)C[C@@H](O)CC(=O)O[C@H]1C)C[C@H](O)[C@H]2C(=O)O [AMPHOTERICIN B],IC90,Leishmania donovani,0.35 µg/mL
same,IC50,Cryptococcus neoformans,0.75 µg/mL
same,MFC,Cryptococcus neoformans,1.5 µg/mL
same,IC50,Candida albicans [3],0.25 µg/mL
same,IC50,Pichia kudriavzevii,0.6 µg/mL
same,IC50,Nakaseomyces glabratus,0.07 µg/mL
same,MFC,Nakaseomyces glabratus,0.625 µg/mL
same,MIC,Nakaseomyces glabratus,0.31 µg/mL
C[C@@H]1CC[C@H]2[C@@H](C)C(=O)O[C@@H]3O[C@@]4(C)CC[C@@H]1[C@]32OO4 [ARTEMISININ],IC50,Plasmodium falciparum [4],9 ng/mL
same,IC50,Plasmodium falciparum [5],0.0152 µg/mL
same,Selectivity index,[6],2644
same,Selectivity index,[7],1565
